Laboratory results reported in ChEMBL document CHEMBL1151705, “Novel azalides derived from 16-membered macrolides. Part II: Isolation of the linear 9-formylcarboxylic acid and its sequential macrocyclization with an amino alcohol or an azidoamine” (2008).
In brackets after ≈: the same amount, converted by molar mass.

Tests used:
Type in all cases: functional
Staphylococcus aureus [1] = test: Antimicrobial activity against drug-susceptible Staphylococcus aureus 2 after 20 hrs by agar dilution method
Summary of the method: (§1)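 Agar dilution MIC. S. aureus seed culture was grown in sensitivity test broth. Cell suspension (about 10⁶ CFU/ml) was inoculated onto sensitivity disk agar with 5% horse blood and incubated at 37 °C for 20 h. MIC was the lowest drug concentration that prevented visible growth.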

Staphylococcus aureus [2] = test: Antimicrobial activity against Staphylococcus aureus 5 expressing inducible ermB after 20 hrs by agar dilution method; conditions: Staphylococcus aureus, 20 h; read-out: MIC; summary of the method: as §1
Moraxella catarrhalis [3] = test: Antimicrobial activity against drug-susceptible Moraxella catarrhalis 2 after 20 hrs by agar dilution method
Summary of the method: (§2)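 Streptococci, H. influenzae and M. catarrhalis were precultured on blood agar plates. Suspensions of about 10⁶ CFU/ml were inoculated onto sensitivity disk agar supplemented with 5% horse blood and incubated at 37 °C for 20 h. MIC was read as the lowest drug concentration with no visible growth.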

Moraxella catarrhalis [4] = test: Antimicrobial activity against drug-susceptible Moraxella catarrhalis 1 after 20 hrs by agar dilution method; summary of the method: as §2
Staphylococcus aureus [5] = test: Antimicrobial activity against drug-susceptible Staphylococcus aureus 3 after 20 hrs by agar dilution method; summary of the method: as §1
Streptococcus pneumoniae [6] = test: Antimicrobial activity against Streptococcus pneumoniae 7 expressing inducible ermB after 20 hrs by agar dilution method; summary of the method: as §2
Haemophilus influenzae [7] = test: Antimicrobial activity against drug-susceptible Haemophilus influenzae 4 after 20 hrs by agar dilution method; summary of the method: as §2
Streptococcus pneumoniae [8] = test: Antimicrobial activity against Streptococcus pneumoniae 10 expressing mefA after 20 hrs by agar dilution method; summary of the method: as §2
Streptococcus pyogenes [9] = test: Antimicrobial activity against drug-susceptible Streptococcus pyogenes 1 after 20 hrs by agar dilution method; summary of the method: as §2
Streptococcus pneumoniae [10] = test: Antimicrobial activity against drug-susceptible Streptococcus pneumoniae DP1 Type1 after 20 hrs by agar dilution method; summary of the method: as §2
Streptococcus pneumoniae [11] = test: Antimicrobial activity against Streptococcus pneumoniae 6 constitutively expressing ermB after 20 hrs by agar dilution method; conditions: Streptococcus pneumoniae, 20 h; read-out: MIC; summary of the method: as §2
Streptococcus pneumoniae [12] = test: Antimicrobial activity against Streptococcus pneumoniae 9 expressing mefA after 20 hrs by agar dilution method; summary of the method: as §2
Streptococcus pneumoniae [13] = test: Antimicrobial activity against Streptococcus pneumoniae 8 expressing inducible ermB after 20 hrs by agar dilution method; summary of the method: as §2
Streptococcus pyogenes [14] = test: Antimicrobial activity against Streptococcus pyogenes 3 expressing mefA after 20 hrs by agar dilution method; summary of the method: as §2
Staphylococcus aureus [15] = test: Antimicrobial activity against Staphylococcus aureus 4 constitutively expressing ermA after 20 hrs by agar dilution method; summary of the method: as §1
Staphylococcus aureus [16] = test: Antimicrobial activity against Staphylococcus aureus 6 expressing inducible ermB after 20 hrs by agar dilution method; summary of the method: as §1
Streptococcus pneumoniae [17] = test: Antimicrobial activity against drug-susceptible Streptococcus pneumoniae 3 after 20 hrs by agar dilution method; summary of the method: as §2
Staphylococcus aureus [18] = test: Antimicrobial activity against drug-susceptible Staphylococcus aureus 209P JC-1 after 20 hrs by agar dilution method; summary of the method: as §1
Streptococcus pneumoniae [19] = test: Antimicrobial activity against drug-susceptible Streptococcus pneumoniae 2 after 20 hrs by agar dilution method; summary of the method: as §2
Streptococcus pyogenes [20] = test: Antimicrobial activity against Streptococcus pyogenes 2 constitutively expressing ermB after 20 hrs by agar dilution method; summary of the method: as §2
Streptococcus pneumoniae [21] = test: Antimicrobial activity against Streptococcus pneumoniae 5 constitutively expressing ermB/mefA after 20 hrs by agar dilution method; conditions: Streptococcus pneumoniae, 20 h; read-out: MIC; summary of the method: as §2
Haemophilus influenzae [22] = test: Antimicrobial activity against drug-susceptible Haemophilus influenzae 1 after 20 hrs by agar dilution method; summary of the method: as §2
Haemophilus influenzae [23] = test: Antimicrobial activity against drug-susceptible Haemophilus influenzae 3 after 20 hrs by agar dilution method; summary of the method: as §2
Streptococcus pneumoniae [24] = test: Antimicrobial activity against Streptococcus pneumoniae 4 constitutively expressing ermB after 20 hrs by agar dilution method; conditions: Streptococcus pneumoniae, 20 h; read-out: MIC; summary of the method: as §2
Haemophilus influenzae [25] = test: Antimicrobial activity against drug-susceptible Haemophilus influenzae 2 after 20 hrs by agar dilution method; summary of the method: as §2
[26] = Staphylococcus aureus, 20 h, read-out: MIC
[27] = Moraxella catarrhalis, 20 h, read-out: MIC
[28] = Haemophilus influenzae, 20 h, read-out: MIC
[29] = Streptococcus pneumoniae, 20 h, read-out: MIC
[30] = Streptococcus pyogenes, 20 h, read-out: MIC
[31] = Staphylococcus aureus, 209P, 20 h, read-out: MIC

SMILES | MIC (Staphylococcus aureus [1]; [26]) | MIC (Staphylococcus aureus [2]) | MIC (Moraxella catarrhalis [3]; [27]) | MIC (Moraxella catarrhalis [4]; [27]) | MIC (Staphylococcus aureus [5]; [26]) | MIC (Haemophilus influenzae [7]; [28]) | MIC (Streptococcus pneumoniae [8]; [29]) | MIC (Streptococcus pneumoniae [10]; [29]) | MIC (Streptococcus pneumoniae [11]) | MIC (Streptococcus pneumoniae [12]; [29]) | MIC (Streptococcus pyogenes [14]; [30]) | MIC (Staphylococcus aureus [15]) | MIC (Staphylococcus aureus [16]) | MIC (Staphylococcus aureus [18]; [31]) | MIC (Streptococcus pneumoniae [19]; [29]) | MIC (Streptococcus pyogenes [20]) | MIC (Streptococcus pneumoniae [21]) | MIC (Haemophilus influenzae [22]; [28]) | MIC (Haemophilus influenzae [23]; [28]) | MIC (Streptococcus pneumoniae [6]; [29]) | further results
CCOC(=O)[C@H]1[C@H](C)O[C@@H](O[C@H]2[C@H](N(C)C)[C@@H](O)[C@H](O[C@H]3[C@@H](CC=O)C[C@@H](C)[C@@H](O)CN(C)CC(/C=C/Cc4ccnc5ccccc45)CCOC(=O)C[C@@H](OC(=O)CC)[C@@H]3OC)O[C@@H]2C)C[C@@]1(C)O (stereo in doubt; form 1) | 0.5 µg/mL (≈ 0.507 µM) | 0.13 µg/mL (≈ 0.132 µM) | 1 µg/mL (≈ 1.01 µM) | 1 µg/mL (≈ 1.01 µM) | 0.13 µg/mL (≈ 0.132 µM) | 8 µg/mL (≈ 8.11 µM) | 0.03 µg/mL (≈ 0.0304 µM) | 0.015 µg/mL (≈ 0.0152 µM) | > 128 µg/mL | 0.03 µg/mL (≈ 0.0304 µM) | 0.13 µg/mL (≈ 0.132 µM) | > 128 µg/mL | 0.25 µg/mL (≈ 0.253 µM) | 0.13 µg/mL (≈ 0.132 µM) | 0.03 µg/mL (≈ 0.0304 µM) | > 128 µg/mL | > 128 µg/mL | 16 µg/mL (≈ 16.2 µM) | 8 µg/mL (≈ 8.11 µM) |  | MIC (Streptococcus pneumoniae [6]): 8 µg/mL (≈ 8.11 µM); MIC (Streptococcus pyogenes [9]): 0.03 µg/mL (≈ 0.0304 µM); MIC (Streptococcus pneumoniae [13]): 8 µg/mL (≈ 8.11 µM); MIC (Streptococcus pneumoniae [17]; [29]): 0.03 µg/mL (≈ 0.0304 µM); MIC (Streptococcus pneumoniae [24]): > 128 µg/mL
CCOC(=O)[C@H]1[C@H](C)O[C@@H](O[C@H]2[C@H](N(C)C)[C@@H](O)[C@H](O[C@H]3[C@@H](CC=O)C[C@@H](C)[C@@H](O)CN(C)CC(CCCc4ccnc5ccccc45)CCOC(=O)C[C@@H](OC(=O)CC)[C@@H]3OC)O[C@@H]2C)C[C@@]1(C)O (stereo in doubt; form 1) | 0.5 µg/mL (≈ 0.506 µM) | 0.25 µg/mL (≈ 0.253 µM) | 1 µg/mL (≈ 1.01 µM) | 1 µg/mL (≈ 1.01 µM) | 0.25 µg/mL (≈ 0.253 µM) | 8 µg/mL (≈ 8.1 µM) | 0.03 µg/mL (≈ 0.0304 µM) | 0.015 µg/mL (≈ 0.0152 µM) | > 128 µg/mL | 0.03 µg/mL (≈ 0.0304 µM) | 0.25 µg/mL (≈ 0.253 µM) | > 128 µg/mL | 0.5 µg/mL (≈ 0.506 µM) | 0.25 µg/mL (≈ 0.253 µM) | 0.03 µg/mL (≈ 0.0304 µM) | > 128 µg/mL | > 128 µg/mL | 32 µg/mL (≈ 32.4 µM) | 8 µg/mL (≈ 8.1 µM) | 16 µg/mL (≈ 16.2 µM) | MIC (Streptococcus pyogenes [9]; [30]): 0.06 µg/mL (≈ 0.0607 µM); MIC (Streptococcus pneumoniae [13]; [29]): 16 µg/mL (≈ 16.2 µM); MIC (Streptococcus pneumoniae [17]; [29]): 0.03 µg/mL (≈ 0.0304 µM); MIC (Streptococcus pneumoniae [24]): > 128 µg/mL
CCOC(=O)[C@H]1[C@H](C)O[C@@H](O[C@H]2[C@H](N(C)C)[C@@H](O)[C@H](O[C@H]3[C@@H](CC=O)C[C@@H](C)[C@@H](O)CN(C)CCC(CCCc4cnc5ccccc5c4)NC(=O)C[C@@H](OC(=O)CC)[C@@H]3OC)O[C@@H]2C)C[C@@]1(C)O (stereo in doubt) |  |  |  |  |  |  |  |  |  |  |  |  |  |  |  |  |  |  |  |  | MIC (Staphylococcus aureus [1]): 2 µg/mL (≈ 2.06 µM); MIC (Moraxella catarrhalis [3]): 4 µg/mL (≈ 4.11 µM); MIC (Moraxella catarrhalis [4]): 8 µg/mL (≈ 8.22 µM); MIC (Staphylococcus aureus [5]): 0.5 µg/mL (≈ 0.514 µM); MIC (Streptococcus pneumoniae [6]): 8 µg/mL (≈ 8.22 µM); MIC (Haemophilus influenzae [7]): 16 µg/mL (≈ 16.4 µM); MIC (Streptococcus pneumoniae [8]): 0.06 µg/mL (≈ 0.0617 µM); MIC (Streptococcus pyogenes [9]): 0.25 µg/mL (≈ 0.257 µM); MIC (Streptococcus pneumoniae [10]): 0.03 µg/mL (≈ 0.0308 µM); MIC (Streptococcus pneumoniae [12]): 0.06 µg/mL (≈ 0.0617 µM); MIC (Streptococcus pneumoniae [13]): 8 µg/mL (≈ 8.22 µM); MIC (Streptococcus pyogenes [14]): 1 µg/mL (≈ 1.03 µM); MIC (Haemophilus influenzae [25]): 2 µg/mL (≈ 2.06 µM); MIC (Streptococcus pneumoniae [17]): 0.06 µg/mL (≈ 0.0617 µM); MIC (Staphylococcus aureus [18]): 1 µg/mL (≈ 1.03 µM); MIC (Streptococcus pneumoniae [19]): 0.06 µg/mL (≈ 0.0617 µM); MIC (Haemophilus influenzae [22]): 32 µg/mL (≈ 32.9 µM); MIC (Haemophilus influenzae [23]): 8 µg/mL (≈ 8.22 µM)
CCOC(=O)[C@H]1[C@H](C)O[C@@H](O[C@H]2[C@H](N(C)C)[C@@H](O)[C@H](O[C@H]3[C@@H](CC=O)C[C@@H](C)[C@@H](O)CN(CCCCc4ccccc4)CCC[C@@H](C)OC(=O)C[C@@H](OC(=O)CC)[C@@H]3OC)O[C@@H]2C)C[C@@]1(C)OC(C)=O | 1 µg/mL (≈ 1.01 µM) | 0.25 µg/mL (≈ 0.252 µM) | 0.5 µg/mL (≈ 0.503 µM) | 0.25 µg/mL (≈ 0.252 µM) | 0.25 µg/mL (≈ 0.252 µM) | 16 µg/mL (≈ 16.1 µM) | 0.06 µg/mL (≈ 0.0604 µM) | 0.06 µg/mL (≈ 0.0604 µM) | 64 µg/mL (≈ 64.4 µM) | 0.13 µg/mL (≈ 0.131 µM) | 0.25 µg/mL (≈ 0.252 µM) | > 128 µg/mL | 0.5 µg/mL (≈ 0.503 µM) | 0.25 µg/mL (≈ 0.252 µM) | 0.06 µg/mL (≈ 0.0604 µM) | 64 µg/mL (≈ 64.4 µM) | > 128 µg/mL | 32 µg/mL (≈ 32.2 µM) | 8 µg/mL (≈ 8.05 µM) | 1 µg/mL (≈ 1.01 µM) | MIC (Streptococcus pyogenes [9]; [30]): 0.13 µg/mL (≈ 0.131 µM); MIC (Streptococcus pneumoniae [13]; [29]): 1 µg/mL (≈ 1.01 µM); MIC (Haemophilus influenzae [25]; [28]): 0.5 µg/mL (≈ 0.503 µM)
CCOC(=O)[C@H]1[C@H](C)O[C@@H](O[C@H]2[C@H](N(C)C)[C@@H](O)[C@H](O[C@H]3[C@@H](CC=O)C[C@@H](C)[C@@H](OC(C)=O)CN(CCCCc4ccccc4)CCN(C)C(=O)C[C@@H](OC(=O)CC)[C@@H]3OC)O[C@@H]2C)C[C@@]1(C)OC(C)=O | 2 µg/mL (≈ 1.99 µM) | 1 µg/mL (≈ 0.994 µM) | 1 µg/mL (≈ 0.994 µM) | 1 µg/mL (≈ 0.994 µM) | 1 µg/mL (≈ 0.994 µM) | 16 µg/mL (≈ 15.9 µM) | 1 µg/mL (≈ 0.994 µM) | 0.5 µg/mL (≈ 0.497 µM) | > 128 µg/mL | 1 µg/mL (≈ 0.994 µM) | 1 µg/mL (≈ 0.994 µM) | > 128 µg/mL | 2 µg/mL (≈ 1.99 µM) | 1 µg/mL (≈ 0.994 µM) | 1 µg/mL (≈ 0.994 µM) | > 128 µg/mL | > 128 µg/mL | > 128 µg/mL | 16 µg/mL (≈ 15.9 µM) | > 128 µg/mL | MIC (Streptococcus pyogenes [9]; [30]): 0.5 µg/mL (≈ 0.497 µM); MIC (Streptococcus pneumoniae [13]; [29]): > 128 µg/mL; MIC (Haemophilus influenzae [25]; [28]): 4 µg/mL (≈ 3.98 µM)
